We go through eleven molecules from ChEMBL document CHEMBL1129267, “Aryl 1-but-3-ynyl-4-phenyl-1,2,3,6-tetrahydropyridines as potential antipsychotic agents: synthesis and structure-activity relationships” (J Med Chem, 1996).

Test [1] addresses T1, D(2) dopamine receptor (Rattus norvegicus, UniProt P61169). The test is described as follows: Binding affinity at Dopamine receptor D2 in rat striatal membrane by [3H]spiperone displacement. The class given is cell membranes, Striatum. The method in brief:
(§1)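 Rat striatal membranes; [³H]spiperone 0.2 nM final; nonspecific binding defined with (+)-butaclamol 1.0 µM final. Four to six concentrations, each run in triplicate; Ki obtained by nonlinear regression analysis.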

For test [2], the system named is Mus musculus. The test is described as follows: (§2) Compound was tested for the inhibition of locomotor activity (LMA)by administering Intraperitoneally in mouse. The note with it: ip. The class given is functional.
The test system of test [3] is Rattus norvegicus. The test is described as follows: Compound was tested for the inhibition of locomotor activity (LMA)by administering orally in rat. The class given is functional. The note with it: po. The method, boiled down:
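Rats dosed orally 1 h before a 30 min test in darkened cylindrical photobeam chambers. Percent inhibition of locomotor activity relative to vehicle-treated animals; ED50 derived from three to six doses, n = 6-18 animals/dose.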

In test [4] the target is T1, D(2) dopamine receptor. Put plainly: Compound was evaluated for their affinity against dopamine receptor D2 by displacing [3H]-spiperone in rat striatal membrane. The class given is cell membranes, Striatum. The method, boiled down:
as §1

Test [5] concerns Rattus norvegicus. Put plainly: In vivo inhibition of locomotor activity in the rat following p.o. administration. The class given is functional. The conditions noted are these: po.
In test [6] the target is T2, 5-hydroxytryptamine receptor 1A (Rattus norvegicus, UniProt P19327).
T2 sequence (P19327 whole entry): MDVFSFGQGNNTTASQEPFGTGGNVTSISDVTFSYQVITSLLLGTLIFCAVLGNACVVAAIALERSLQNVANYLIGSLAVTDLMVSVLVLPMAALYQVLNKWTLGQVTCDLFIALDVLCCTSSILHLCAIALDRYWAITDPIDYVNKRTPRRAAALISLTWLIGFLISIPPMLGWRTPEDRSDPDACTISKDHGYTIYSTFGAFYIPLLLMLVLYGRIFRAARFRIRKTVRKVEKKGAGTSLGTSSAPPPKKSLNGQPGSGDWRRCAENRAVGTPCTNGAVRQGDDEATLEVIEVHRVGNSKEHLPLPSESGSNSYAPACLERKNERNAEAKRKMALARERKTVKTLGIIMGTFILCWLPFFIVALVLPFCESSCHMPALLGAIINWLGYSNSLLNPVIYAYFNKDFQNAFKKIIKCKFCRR
Put plainly: Binding affinity against serotonin 5-hydroxytryptamine 1A receptor using radioligand [3H]8-OH-DPAT binding assay. The method in brief: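 Rat hippocampal membranes labelled with [³H]-8-OH-DPAT (0.4 nM final); nonspecific binding with 8-OH-DPAT (1 µM).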

Test [7] relates to Rattus norvegicus. Put plainly: Percent decrease of the firing rate of rat substantia nigra DA neurons at a dose of 2.5 mg/kg ip. The class given is functional. The note with it: route intraperitoneal.
Test [8] addresses D(2) dopamine receptor (Homo sapiens, UniProt P14416). The test is described as follows: […] Dopamine receptor D2 mitogenesis measured as [3H]thymidine incorporation in CHO p-5 cells expressing human D2 receptors. The method in brief: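 CHO p-5 cells transfected with human D2L are grown 2 days at 37 °C in medium with 10% calf serum, rinsed, and switched to serum-free medium plus compound in water. After 16-17 h, [³H]thymidine (1 µCi/well) is added for 4 h; cells are harvested onto filters and counted.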

Test [9] has as its target T3, Adrenergic receptor alpha-1 (Rattus norvegicus, UniProt P15823+P23944+P43140).
T3 sequence (P15823 whole entry): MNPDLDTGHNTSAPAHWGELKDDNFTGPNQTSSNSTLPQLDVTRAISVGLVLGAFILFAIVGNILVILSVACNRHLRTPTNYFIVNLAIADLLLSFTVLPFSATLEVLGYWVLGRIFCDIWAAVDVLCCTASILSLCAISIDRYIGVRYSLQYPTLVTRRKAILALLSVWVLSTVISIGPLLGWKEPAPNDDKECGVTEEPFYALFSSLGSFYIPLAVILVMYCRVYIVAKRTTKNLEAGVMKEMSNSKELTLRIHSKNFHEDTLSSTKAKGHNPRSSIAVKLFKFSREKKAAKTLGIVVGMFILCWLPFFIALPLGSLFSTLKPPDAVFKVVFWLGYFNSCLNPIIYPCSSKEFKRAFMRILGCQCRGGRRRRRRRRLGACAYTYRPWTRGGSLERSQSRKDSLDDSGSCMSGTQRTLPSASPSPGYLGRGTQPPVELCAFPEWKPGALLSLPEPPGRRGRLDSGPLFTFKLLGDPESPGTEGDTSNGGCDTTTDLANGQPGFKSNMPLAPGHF
T3 sequence (P23944 whole entry): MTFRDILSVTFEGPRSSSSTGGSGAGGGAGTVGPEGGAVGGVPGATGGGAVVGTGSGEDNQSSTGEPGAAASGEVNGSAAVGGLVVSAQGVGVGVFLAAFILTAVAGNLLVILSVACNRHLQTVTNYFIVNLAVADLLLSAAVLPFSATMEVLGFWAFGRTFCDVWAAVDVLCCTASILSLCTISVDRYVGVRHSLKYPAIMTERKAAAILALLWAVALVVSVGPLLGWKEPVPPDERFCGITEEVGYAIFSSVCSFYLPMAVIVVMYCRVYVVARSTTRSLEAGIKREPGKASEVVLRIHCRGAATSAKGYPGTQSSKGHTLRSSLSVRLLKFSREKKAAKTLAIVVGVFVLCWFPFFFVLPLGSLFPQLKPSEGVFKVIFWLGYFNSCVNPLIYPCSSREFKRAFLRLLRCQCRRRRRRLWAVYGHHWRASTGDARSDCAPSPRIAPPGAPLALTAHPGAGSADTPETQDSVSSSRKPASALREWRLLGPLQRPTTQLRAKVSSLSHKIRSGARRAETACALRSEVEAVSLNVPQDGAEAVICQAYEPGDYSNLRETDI
T3 sequence (P43140 whole entry): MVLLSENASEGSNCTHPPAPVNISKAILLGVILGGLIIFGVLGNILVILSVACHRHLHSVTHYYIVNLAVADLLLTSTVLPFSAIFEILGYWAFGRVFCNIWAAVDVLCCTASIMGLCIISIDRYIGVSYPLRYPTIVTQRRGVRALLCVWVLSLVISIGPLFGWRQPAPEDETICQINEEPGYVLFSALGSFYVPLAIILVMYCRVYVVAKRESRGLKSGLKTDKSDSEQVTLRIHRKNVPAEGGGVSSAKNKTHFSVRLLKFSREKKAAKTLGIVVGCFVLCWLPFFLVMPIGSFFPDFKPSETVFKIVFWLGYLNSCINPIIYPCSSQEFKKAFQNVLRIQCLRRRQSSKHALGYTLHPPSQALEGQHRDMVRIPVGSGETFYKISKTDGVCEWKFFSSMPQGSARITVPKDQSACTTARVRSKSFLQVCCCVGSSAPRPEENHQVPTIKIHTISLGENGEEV
The test is described as follows: Binding affinity against Alpha-1 adrenergic receptor using radioligand [3H]prazosin binding assay. The class given is protein assay. The method, boiled down: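 Inhibition of [³H]prazosin (0.1 nM final) binding in rat cortex membranes; phentolamine (10 µM final) defines nonspecific binding.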

The target in test [10] is T1, D(2) dopamine receptor. The test is described as follows: Binding affinity against Dopamine receptor D2 in CHO-K1 cells using radioligand [3H]NPA binding assay. The class given is cell-based.
The next test concerns the target D(3) dopamine receptor (Homo sapiens, UniProt P35462). The test is described as follows: Binding affinity against human Dopamine receptor D3 in CHO-K1 cells using [3H]spiperone as radioligand. The class given is cell-based.
The subject of the next test is Monkey. The test is described as follows: Compound was tested for inhibition of conditioned avoidance after administering perorally(po) in squirrel monkeys. The conditions noted are these: Cebidae, in Saimiri. The class given is functional.
The target in another test is D(1A) dopamine receptor (Rattus norvegicus, UniProt P18901). The class given is cell membranes, Brain, Membrane.
D(1A) dopamine receptor, sequence (P18901 whole entry): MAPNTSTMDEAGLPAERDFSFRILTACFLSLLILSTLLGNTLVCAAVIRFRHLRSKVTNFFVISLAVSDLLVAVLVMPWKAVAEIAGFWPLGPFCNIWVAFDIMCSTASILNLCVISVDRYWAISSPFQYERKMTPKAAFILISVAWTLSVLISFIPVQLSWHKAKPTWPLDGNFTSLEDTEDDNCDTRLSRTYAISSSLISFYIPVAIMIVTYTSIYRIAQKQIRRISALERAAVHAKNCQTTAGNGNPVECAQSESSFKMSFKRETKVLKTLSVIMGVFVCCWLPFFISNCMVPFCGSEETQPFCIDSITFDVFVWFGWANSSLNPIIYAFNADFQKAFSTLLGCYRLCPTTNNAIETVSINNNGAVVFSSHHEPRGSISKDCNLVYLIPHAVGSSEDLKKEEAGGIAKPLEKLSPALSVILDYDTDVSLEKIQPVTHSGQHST
In another test the target is T4, D(4) dopamine receptor (Homo sapiens, UniProt P21917).
T4 sequence (P21917 whole entry): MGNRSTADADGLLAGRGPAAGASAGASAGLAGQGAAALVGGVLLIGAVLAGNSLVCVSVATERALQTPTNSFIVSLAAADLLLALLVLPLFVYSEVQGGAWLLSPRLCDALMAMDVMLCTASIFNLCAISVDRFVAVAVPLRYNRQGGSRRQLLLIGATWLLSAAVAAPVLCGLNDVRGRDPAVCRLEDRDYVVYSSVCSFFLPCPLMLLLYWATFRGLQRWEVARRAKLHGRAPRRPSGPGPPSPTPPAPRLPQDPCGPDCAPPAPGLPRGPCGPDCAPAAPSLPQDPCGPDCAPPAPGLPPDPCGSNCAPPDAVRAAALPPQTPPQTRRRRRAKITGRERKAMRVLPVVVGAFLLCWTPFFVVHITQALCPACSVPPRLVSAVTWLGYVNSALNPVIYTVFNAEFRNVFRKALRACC
The test is described as follows: Binding affinity against human Dopamine receptor D4 in CHO-K1 cells using [3H]spiperone as radioligand. The class given is cell-based. The method in brief: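 Human D4.2 receptor expressed in CHO K1 cells; [³H]spiperone 0.2 nM final; nonspecific binding defined with haloperidol 1.0 µM final.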

In test [11] the test system is Mus musculus. The description is as §2. The note with it: ip. The class given is functional. The method, boiled down:
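Mice dosed ip, then tested immediately for 1 h in darkened cylindrical photobeam chambers. Percent inhibition of locomotor activity relative to vehicle-treated animals; ED50 derived from three to six doses, n = 6-18 animals/dose.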
The source holds these as a separate data set.

T1 sequence (P61169 whole entry): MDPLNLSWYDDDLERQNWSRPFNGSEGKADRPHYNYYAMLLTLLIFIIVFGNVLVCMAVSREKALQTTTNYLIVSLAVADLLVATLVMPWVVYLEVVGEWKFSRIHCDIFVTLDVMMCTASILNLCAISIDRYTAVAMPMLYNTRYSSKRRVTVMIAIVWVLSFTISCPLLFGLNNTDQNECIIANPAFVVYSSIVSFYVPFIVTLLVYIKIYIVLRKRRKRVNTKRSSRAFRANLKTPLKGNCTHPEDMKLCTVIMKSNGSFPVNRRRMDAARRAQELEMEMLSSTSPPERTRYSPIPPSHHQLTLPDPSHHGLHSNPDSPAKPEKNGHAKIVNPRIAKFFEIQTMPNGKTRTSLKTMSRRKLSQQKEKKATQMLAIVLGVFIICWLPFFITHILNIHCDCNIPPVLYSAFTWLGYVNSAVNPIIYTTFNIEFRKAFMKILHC
D(2) dopamine receptor (Homo sapiens, UniProt P14416), sequence (P14416 whole entry): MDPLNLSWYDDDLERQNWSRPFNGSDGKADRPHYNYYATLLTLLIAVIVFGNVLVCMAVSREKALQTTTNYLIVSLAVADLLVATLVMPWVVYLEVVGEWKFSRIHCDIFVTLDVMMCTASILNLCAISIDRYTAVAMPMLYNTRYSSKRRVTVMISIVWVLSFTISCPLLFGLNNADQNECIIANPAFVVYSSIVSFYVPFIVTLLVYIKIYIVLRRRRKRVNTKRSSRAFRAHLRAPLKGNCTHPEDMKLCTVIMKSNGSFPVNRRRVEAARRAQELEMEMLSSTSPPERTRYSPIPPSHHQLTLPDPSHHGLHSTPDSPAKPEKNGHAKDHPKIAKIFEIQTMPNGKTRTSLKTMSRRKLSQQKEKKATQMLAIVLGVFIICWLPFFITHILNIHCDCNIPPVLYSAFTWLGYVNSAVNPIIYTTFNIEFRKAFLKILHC
D(3) dopamine receptor, sequence (P35462 whole entry): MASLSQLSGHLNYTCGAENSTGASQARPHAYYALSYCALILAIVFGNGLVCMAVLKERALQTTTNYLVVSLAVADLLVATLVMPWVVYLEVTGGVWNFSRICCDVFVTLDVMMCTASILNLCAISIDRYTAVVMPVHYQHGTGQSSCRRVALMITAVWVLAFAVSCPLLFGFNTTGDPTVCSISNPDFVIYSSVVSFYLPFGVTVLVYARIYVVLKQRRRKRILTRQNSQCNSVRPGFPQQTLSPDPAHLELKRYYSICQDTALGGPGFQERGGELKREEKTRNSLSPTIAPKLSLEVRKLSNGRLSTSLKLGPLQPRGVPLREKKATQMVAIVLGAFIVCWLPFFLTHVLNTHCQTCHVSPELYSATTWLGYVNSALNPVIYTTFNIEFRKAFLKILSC

The molecule `C(#Cc1cnc2ccccc2c1)CCN1CC=C(c2ccccc2)CC1` had a Ki on D(2) dopamine receptor [1] of 30 nM.
`Oc1ccc(C#CCCN2CC=C(c3ccccc3)CC2)cc1`: the ED50 in the test with Mus musculus [2] is 1.5 mg/kg; in the test on Rattus norvegicus [3], greater than 30 mg/kg. At D(2) dopamine receptor [4], the Ki was determined as 54 nM.
`C(#Cc1ccc2occc2c1)CCN1CC=C(c2ccccc2)CC1`: the ED50 with Rattus norvegicus [5] is 10.6 mg/kg; with Mus musculus [2], 2.5 mg/kg. This molecule also had a Ki at D(2) dopamine receptor [1] of 440 nM.
The molecule `C(#Cc1cncc2ccccc12)CCN1CC=C(c2ccccc2)CC1` gave an ED50 in the test with Rattus norvegicus [5] of 3.8 mg/kg. The same molecule came in with a Ki on D(2) dopamine receptor [1] of 73 nM.
`C(#Cc1ccccc1)CCN1CC=C(c2ccccc2)CC1`: the ED50 is 9.5 mg/kg in the test on Mus musculus [2] and 20.5 mg/kg in the test on Rattus norvegicus [3]. This molecule also gave a Ki on D(2) dopamine receptor [4] of 284 nM.
Consider `C(#Cc1cccnc1)CCN1CC=C(c2ccccc2)CC1`, for which the inhibition constant (Ki) in test [6] is 555 nM; at D(2) dopamine receptor [1] it was 37 nM; in test [9] it was 14.1 nM; on D(2) dopamine receptor [10] it was 3.3 nM; on D(3) dopamine receptor, 20 nM; at D(1A) dopamine receptor it was 5000 nM. The molecule further registered an inhibitory constant (Ki) on D(4) dopamine receptor of 681 nM. Moreover, the ED50 in the test with Rattus norvegicus [5] was found to be 1.4 mg/kg; with Monkey, 10.1 mg/kg. This molecule had a Decrease in the test with Rattus norvegicus [7] of 100%. The molecule further displayed a half-maximal effective concentration (EC50) at D(2) dopamine receptor [8] of 1.7 nM.
Regarding `C(#Cc1cnc2ccccc2c1)CN1CC=C(c2ccccc2)CC1`, the Ki on D(2) dopamine receptor [1] is greater than 10000 nM. Further, the ED50 in the test with Mus musculus [11] was greater than 30 mg/kg.
Take `Nc1ccc(C#CCCN2CC=C(c3ccccc3)CC2)cn1`: the inhibition constant (Ki) in test [6] is 632 nM; on D(2) dopamine receptor [1], 33 nM; at D(2) dopamine receptor [10], 19 nM; at D(3) dopamine receptor, 7 nM; at D(1A) dopamine receptor, greater than 10000 nM; at D(4) dopamine receptor, 278 nM. The median effective dose (ED50) is 2.5 mg/kg in the test with Rattus norvegicus [5], 0.06 mg/kg with Mus musculus [2] and 2.8 mg/kg in the test with Monkey. In the test on Rattus norvegicus [7], this molecule returned a Decrease of 63%. At D(2) dopamine receptor [8], this molecule registered a concentration for a half-maximal effect (EC50) of 0.5 nM.
As to `C(#Cc1ccccn1)CCN1CC=C(c2ccccc2)CC1`, the ED50 with Rattus norvegicus [5] worked out at 15.8 mg/kg. At D(2) dopamine receptor [1], the inhibition constant (Ki) came to 136 nM.
In the test on Rattus norvegicus [5], `C(#Cc1cnc2ccccc2c1)CCCN1CC=C(c2ccccc2)CC1` yielded an ED50 of 18.6 mg/kg.
For `Nc1ccccc1C#CCCN1CC=C(c2ccccc2)CC1`, the ED50 came to 23.9 mg/kg in the test with Rattus norvegicus [5] and 1.6 mg/kg in the test with Mus musculus [11]. This molecule gave a Ki at D(2) dopamine receptor [4] of 183 nM.

What is called Ki is the dissociation constant of the complex between target and ligand, obtained from inhibition or displacement. Usually ED50 stands for the midpoint of the dose-response relation. In general, EC50 refers to the concentration at which the effect is half-maximal.
